# Measurements from ChEMBL document CHEMBL1240446, “Synthesis and biological activities of novel amine-derived bis-azoles as potential antibacterial and antifungal agents” (2010).
# Key:
# Format in all cases: functional
# [1] = test system: Pseudomonas aeruginosa; assay: Antibacterial activity against Pseudomonas aeruginosa ATCC 27853 after 24 hrs by micro-broth dilution method; details: ATCC 27853, 24 h
# Outline: (§1)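 MIC by broth microdilution following NCCLS methods. Inoculum adjusted in sterile saline to 1×10^4–1×10^5 CFU. Compounds from DMSO stocks, two-fold serial dilutions in Mueller-Hinton broth at 256 down to 0.25 µg/mL. Incubation 37 °C, 24 h. DMSO solvent control at matching dilutions. Growth read visually and spectrophotometrically. MIC is the lowest concentration arresting growth.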
# [2] = test system: Bacillus; assay: Antibacterial activity against Bacillus proteus ATCC 13315 after 24 hrs by micro-broth dilution method; details: ATCC 13315, 24 h; outline: as §1
# [3] = test system: Candida albicans; assay: Antifungal activity against Candida albicans ATCC 76615 after 24 hrs by micro-broth dilution method; details: ATCC 76615, 24 h
# Outline: (§2)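 Broth microdilution per NCCLS. Spore suspension in sterile distilled water, taken from 1-day-old cultures on Sabouraud agar, final 1–5×10^3 spores/mL. Compounds diluted from stocks in RPMI 1640 to eleven concentrations, 0.25–256 µg/mL. Incubation 35 °C, 24 h. Growth scored visually and spectrophotometrically. MIC is the lowest concentration arresting fungal growth.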
# [4] = test system: Aspergillus fumigatus; assay: Antifungal activity against Aspergillus fumigatus ATCC 96918 after 24 hrs by micro-broth dilution method; details: ATCC 96918, 24 h; outline: as §2
# [5] = test system: Staphylococcus aureus; assay: Antibacterial activity against methicillin-resistant Staphylococcus aureus N315 after 24 hrs by micro-broth dilution method; details: N315, 24 h
# Outline: (§3)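 Broth microdilution per NCCLS in Mueller-Hinton broth. Inoculum adjusted in sterile saline to 1×10^4–1×10^5 CFU. Compounds taken from DMSO stocks and serially diluted two-fold to final 256–0.25 µg/mL (11 levels). Incubation 37 °C, 24 h, with a DMSO solvent control. Growth read visually and spectrophotometrically. MIC is the lowest concentration that arrests growth.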
# [6] = test system: Escherichia coli; assay: Antibacterial activity against Escherichia coli ATCC 25922 after 24 hrs by micro-broth dilution method; details: ATCC 25922, 24 h; outline: as §1
# [7] = test system: Staphylococcus aureus; assay: Antibacterial activity against Staphylococcus aureus ATCC 29213 after 24 hrs by micro-broth dilution method; details: ATCC 29213, 24 h; outline: as §3
# [8] = test system: Bacillus subtilis; assay: Antibacterial activity against Bacillus subtilis ATCC 21216 after 24 hrs by micro-broth dilution method; details: ATCC 21216, 24 h; outline: as §1
smiles,measurement,setting,value
Fc1ccc(CN(CCn2ccnc2)CCn2ccnc2)c(F)c1,MIC,[1],128 µg/mL
same,MIC,[2],64 µg/mL
same,MIC,[3],> 256 µg/mL
same,MIC,[4],> 256 µg/mL
same,MIC,[5],32 µg/mL
same,MIC,[6],64 µg/mL
same,MIC,[7],32 µg/mL
same,MIC,[8],32 µg/mL
Fc1ccc(CN(CCn2cncn2)CCn2cncn2)c(F)c1.O=[N+]([O-])O,MIC,[1],16 µg/mL
same,MIC,[2],> 256 µg/mL
same,MIC,[3],64 µg/mL
same,MIC,[4],> 256 µg/mL
same,MIC,[5],> 256 µg/mL
same,MIC,[6],128 µg/mL
same,MIC,[7],128 µg/mL
same,MIC,[8],32 µg/mL
OCCN(CCO)Cc1ccc(F)cc1F,MIC,[1],256 µg/mL
same,MIC,[2],256 µg/mL
same,MIC,[3],256 µg/mL
same,MIC,[4],> 256 µg/mL
same,MIC,[5],> 256 µg/mL
same,MIC,[6],128 µg/mL
same,MIC,[7],256 µg/mL
same,MIC,[8],256 µg/mL
